According to ChEMBL document CHEMBL4138137, “Discovery of Novel 5-(Piperazine-1-carbonyl)pyridin-2(1H)-one Derivatives as Orally eIF4A3-Selective Inhibitors” (ACS Med Chem Lett, 2017):
Values after ≈ are worked out from the molar mass of the structure shown.

Columns and labels:
[1] = target: Eukaryotic initiation factor 4A-I (Homo sapiens, UniProt P60842); assay: Inhibition of eIF4G-induced full length recombinant human N-terminal His6/SUMO-tagged eIF4A1 RNA dependent ATPase activity expressed in Escherichia coli BL21(DE3) using single stranded poly(U) RNA as substrate after 40 mins by ADP-Glo luminescence assay
Chain of Eukaryotic initiation factor 4A-I (P60842 whole entry): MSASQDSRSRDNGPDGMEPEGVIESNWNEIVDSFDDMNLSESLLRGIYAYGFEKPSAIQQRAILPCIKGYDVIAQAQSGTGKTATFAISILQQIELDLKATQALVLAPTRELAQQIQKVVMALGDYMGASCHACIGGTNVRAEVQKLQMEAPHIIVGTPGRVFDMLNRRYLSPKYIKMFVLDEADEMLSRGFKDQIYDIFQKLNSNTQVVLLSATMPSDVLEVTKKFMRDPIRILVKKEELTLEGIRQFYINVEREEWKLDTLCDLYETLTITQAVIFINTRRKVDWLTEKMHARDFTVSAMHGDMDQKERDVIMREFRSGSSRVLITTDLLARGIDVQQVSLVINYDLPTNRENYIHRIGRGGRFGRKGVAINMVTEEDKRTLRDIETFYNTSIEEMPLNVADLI
Method in brief: (§1)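 IC50 reported as the mean of duplicate experiments with 95% confidence intervals.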

[2] = target: Eukaryotic initiation factor 4A-III (Homo sapiens, UniProt P38919); assay: Inhibition of MLN51-induced full length recombinant human N-terminal His6/SUMO-tagged eIF4A3 RNA dependent ATPase activity expressed in Escherichia coli BL21(DE3) using single stranded poly(U) RNA as substrate after 30 mins by ADP-Glo luminescence assay; method in brief: as §1
Chain of Eukaryotic initiation factor 4A-III (P38919 whole entry): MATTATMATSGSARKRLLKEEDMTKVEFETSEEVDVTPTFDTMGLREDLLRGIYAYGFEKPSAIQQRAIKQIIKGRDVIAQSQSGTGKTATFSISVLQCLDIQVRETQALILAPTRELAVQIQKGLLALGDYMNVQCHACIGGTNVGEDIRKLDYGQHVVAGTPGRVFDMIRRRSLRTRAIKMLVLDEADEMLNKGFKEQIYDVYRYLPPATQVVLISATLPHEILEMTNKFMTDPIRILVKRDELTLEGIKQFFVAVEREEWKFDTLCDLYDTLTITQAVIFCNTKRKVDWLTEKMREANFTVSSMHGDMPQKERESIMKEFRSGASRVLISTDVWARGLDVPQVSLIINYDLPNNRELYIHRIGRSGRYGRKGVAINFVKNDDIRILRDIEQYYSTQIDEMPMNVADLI

[3] = Solubility of the compound at pH 6.8; type: physicochemical; conditions: buffer
Method in brief: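 Solubility measured at pH 6.8.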

[4] = Metabolic stability in mouse microsomes; type: ADME, Microsome; conditions: read-out: Stability
Method in brief: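 Metabolic stability measured in mouse liver microsomes, expressed in μL/min/mg.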

[5] = AUC (0 to 8 hrs) in ICR mouse at 1 mg/kg, po administered as cassette dose; type: ADME, organism-based; parameters: dose 1 mg/kg, time < 8 hr, route oral; conditions: in vivo
Method in brief: (§2)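 Cassette PK in male ICR mice, n = 3; dosed i.v. at 0.1 mg/kg and p.o. at 1 mg/kg. AUC taken over 0 to 8 h after oral dosing; bioavailability derived from the oral and i.v. exposures.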

[6] = Oral bioavailability in ICR mouse at 1 mg/kg administered as cassette dose; type: ADME, organism-based; conditions: in vivo; method in brief: as §2
[7] = target: Eukaryotic initiation factor 4A-II (Homo sapiens, UniProt Q14240); assay: Inhibition of eIF4G-induced full length recombinant human N-terminal His6/SUMO-tagged eIF4A2 RNA dependent ATPase activity using single stranded poly(U) RNA as substrate after 40 mins by ADP-Glo luminescence assay; method in brief: as §1
Chain of Eukaryotic initiation factor 4A-II (Q14240 whole entry): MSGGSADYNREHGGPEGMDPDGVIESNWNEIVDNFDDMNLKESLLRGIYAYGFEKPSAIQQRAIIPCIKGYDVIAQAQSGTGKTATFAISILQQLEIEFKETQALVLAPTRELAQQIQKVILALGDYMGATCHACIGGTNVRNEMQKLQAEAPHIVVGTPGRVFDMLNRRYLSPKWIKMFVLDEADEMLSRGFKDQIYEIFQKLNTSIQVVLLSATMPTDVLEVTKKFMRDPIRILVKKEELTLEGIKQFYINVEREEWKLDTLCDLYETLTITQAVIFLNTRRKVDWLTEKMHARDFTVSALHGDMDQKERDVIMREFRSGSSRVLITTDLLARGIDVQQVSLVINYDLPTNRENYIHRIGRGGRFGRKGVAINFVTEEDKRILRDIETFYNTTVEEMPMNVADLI

[8] = target: U5 small nuclear ribonucleoprotein 200 kDa helicase (Homo sapiens, UniProt O75643); assay: Inhibition of human recombinant N-terminal full length His-tagged BRR2 RNA dependent ATPase activity expressed in baculovirus infected Sf9 insect cells using single stranded poly(U) RNA as substrate after 30 mins by ADP-Glo luminescence assay; method in brief: as §1
Chain of U5 small nuclear ribonucleoprotein 200 kDa helicase (O75643 whole entry): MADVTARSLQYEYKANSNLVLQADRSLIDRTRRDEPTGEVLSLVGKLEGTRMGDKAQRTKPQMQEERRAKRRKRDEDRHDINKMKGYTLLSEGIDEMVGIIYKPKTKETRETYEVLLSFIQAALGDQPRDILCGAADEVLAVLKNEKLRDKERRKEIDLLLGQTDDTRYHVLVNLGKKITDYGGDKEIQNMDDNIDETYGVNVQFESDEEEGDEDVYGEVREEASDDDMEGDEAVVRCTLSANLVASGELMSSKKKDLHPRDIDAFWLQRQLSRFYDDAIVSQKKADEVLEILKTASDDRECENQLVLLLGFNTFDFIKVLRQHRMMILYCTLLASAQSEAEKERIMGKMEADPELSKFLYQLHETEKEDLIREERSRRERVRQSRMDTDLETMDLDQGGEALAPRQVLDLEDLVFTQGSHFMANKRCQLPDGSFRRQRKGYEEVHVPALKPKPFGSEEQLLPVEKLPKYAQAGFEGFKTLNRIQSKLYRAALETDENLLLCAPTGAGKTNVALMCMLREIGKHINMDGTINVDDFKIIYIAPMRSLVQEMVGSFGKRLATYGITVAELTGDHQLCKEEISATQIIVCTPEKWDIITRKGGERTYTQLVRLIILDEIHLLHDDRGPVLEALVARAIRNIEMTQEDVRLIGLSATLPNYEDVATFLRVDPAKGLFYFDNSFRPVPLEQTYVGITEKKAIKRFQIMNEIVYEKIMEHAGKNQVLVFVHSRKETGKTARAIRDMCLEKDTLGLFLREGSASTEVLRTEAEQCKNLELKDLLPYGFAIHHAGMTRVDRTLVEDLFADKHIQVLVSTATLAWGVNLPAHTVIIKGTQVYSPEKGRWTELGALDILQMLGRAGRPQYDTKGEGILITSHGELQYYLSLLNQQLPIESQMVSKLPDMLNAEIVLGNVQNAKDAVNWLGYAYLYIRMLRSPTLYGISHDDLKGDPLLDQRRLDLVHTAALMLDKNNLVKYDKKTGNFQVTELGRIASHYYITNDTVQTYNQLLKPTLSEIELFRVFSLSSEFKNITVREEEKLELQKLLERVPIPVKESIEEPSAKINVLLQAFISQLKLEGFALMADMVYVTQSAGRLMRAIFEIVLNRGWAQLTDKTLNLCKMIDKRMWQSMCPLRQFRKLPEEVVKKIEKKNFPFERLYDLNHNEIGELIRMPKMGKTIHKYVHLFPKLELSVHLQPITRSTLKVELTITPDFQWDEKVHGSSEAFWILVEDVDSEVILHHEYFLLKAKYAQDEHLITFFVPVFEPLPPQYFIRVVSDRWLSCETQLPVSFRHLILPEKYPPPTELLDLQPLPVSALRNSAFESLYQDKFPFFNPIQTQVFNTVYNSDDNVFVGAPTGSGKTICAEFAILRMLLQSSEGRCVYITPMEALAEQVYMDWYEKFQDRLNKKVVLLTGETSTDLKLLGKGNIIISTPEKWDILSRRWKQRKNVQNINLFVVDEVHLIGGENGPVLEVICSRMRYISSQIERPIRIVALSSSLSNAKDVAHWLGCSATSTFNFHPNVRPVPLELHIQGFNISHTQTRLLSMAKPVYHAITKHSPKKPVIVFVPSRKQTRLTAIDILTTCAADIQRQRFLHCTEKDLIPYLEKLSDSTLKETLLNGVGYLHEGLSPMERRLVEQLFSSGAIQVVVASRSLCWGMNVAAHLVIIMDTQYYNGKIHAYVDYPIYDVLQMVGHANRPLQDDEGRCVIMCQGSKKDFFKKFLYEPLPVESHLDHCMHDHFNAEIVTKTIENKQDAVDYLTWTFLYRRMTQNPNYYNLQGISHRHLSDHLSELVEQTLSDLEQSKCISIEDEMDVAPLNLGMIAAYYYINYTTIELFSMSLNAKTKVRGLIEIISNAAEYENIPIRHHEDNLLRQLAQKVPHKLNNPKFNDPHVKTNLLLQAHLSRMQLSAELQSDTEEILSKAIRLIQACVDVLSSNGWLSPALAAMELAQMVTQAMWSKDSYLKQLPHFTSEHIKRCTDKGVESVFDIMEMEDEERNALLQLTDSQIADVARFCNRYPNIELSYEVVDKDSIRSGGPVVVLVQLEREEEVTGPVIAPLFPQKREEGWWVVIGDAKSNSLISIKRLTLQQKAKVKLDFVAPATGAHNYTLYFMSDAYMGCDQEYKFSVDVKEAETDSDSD

[9] = target: T1, ATP-dependent RNA helicase DHX29 (Homo sapiens, UniProt Q7Z478); assay: Inhibition of human recombinant N-terminal full length FLAG-His-tagged DHX29 RNA dependent ATPase activity expressed in baculovirus infected Sf9 insect cells using single stranded poly(U) RNA as substrate after 30 mins by ADP-Glo luminescence assay; method in brief: as §1
T1 sequence (Q7Z478 whole entry): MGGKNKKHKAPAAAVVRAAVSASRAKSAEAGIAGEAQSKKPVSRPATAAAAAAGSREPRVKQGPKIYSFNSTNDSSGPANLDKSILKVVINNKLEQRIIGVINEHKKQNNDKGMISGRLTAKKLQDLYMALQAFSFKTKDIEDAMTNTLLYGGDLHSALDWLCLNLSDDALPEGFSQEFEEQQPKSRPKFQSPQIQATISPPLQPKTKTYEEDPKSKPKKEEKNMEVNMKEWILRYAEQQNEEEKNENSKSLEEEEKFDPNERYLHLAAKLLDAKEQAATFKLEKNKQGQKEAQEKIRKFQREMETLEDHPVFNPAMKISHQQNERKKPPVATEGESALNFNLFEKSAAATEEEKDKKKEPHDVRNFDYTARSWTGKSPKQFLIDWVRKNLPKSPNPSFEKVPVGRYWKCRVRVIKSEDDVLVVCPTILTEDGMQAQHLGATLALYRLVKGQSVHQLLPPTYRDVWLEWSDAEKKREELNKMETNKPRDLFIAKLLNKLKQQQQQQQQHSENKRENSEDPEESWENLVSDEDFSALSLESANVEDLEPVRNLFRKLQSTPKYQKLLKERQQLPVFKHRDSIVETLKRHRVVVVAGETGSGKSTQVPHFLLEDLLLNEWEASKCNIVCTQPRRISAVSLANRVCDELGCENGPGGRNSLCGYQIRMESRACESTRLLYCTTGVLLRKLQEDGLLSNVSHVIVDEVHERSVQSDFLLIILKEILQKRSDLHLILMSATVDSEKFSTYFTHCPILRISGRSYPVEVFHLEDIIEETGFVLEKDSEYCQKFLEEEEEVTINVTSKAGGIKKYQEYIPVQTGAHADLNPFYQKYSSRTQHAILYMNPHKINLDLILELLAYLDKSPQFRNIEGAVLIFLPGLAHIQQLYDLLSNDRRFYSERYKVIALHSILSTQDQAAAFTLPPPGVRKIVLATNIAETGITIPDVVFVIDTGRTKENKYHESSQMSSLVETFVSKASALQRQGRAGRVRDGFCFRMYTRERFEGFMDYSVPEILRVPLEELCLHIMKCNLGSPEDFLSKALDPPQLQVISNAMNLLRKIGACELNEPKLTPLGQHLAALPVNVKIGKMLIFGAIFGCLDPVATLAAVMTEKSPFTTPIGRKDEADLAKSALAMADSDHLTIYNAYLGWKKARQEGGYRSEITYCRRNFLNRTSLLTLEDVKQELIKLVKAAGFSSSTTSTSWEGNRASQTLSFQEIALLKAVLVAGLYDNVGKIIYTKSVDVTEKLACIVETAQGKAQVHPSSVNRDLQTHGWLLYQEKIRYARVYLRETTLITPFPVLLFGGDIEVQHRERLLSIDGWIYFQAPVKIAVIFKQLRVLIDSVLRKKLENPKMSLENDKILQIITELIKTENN

Homo sapiens [10] = species on record: Homo sapiens; assay: Inhibition of NMD in human HCT116 cells assessed as upregulation of SC35 1.6 kb mRNA expression level at 1 uM after 6 hrs by qPCR analysis relative to control; type: cell-based
Method in brief: (§3)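 HCT-116 colorectal carcinoma cells treated for 6 h at 1, 3 or 10 μM. SC35 1.6 kb mRNA level expressed as fold change relative to control. Data representative of three independent experiments.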

Homo sapiens [11] = species on record: Homo sapiens; assay: Inhibition of NMD in human HCT116 cells assessed as upregulation of SC35 1.6 kb mRNA expression level at 3 uM after 6 hrs by qPCR analysis relative to control; type: cell-based; method in brief: as §3
Homo sapiens [12] = species on record: Homo sapiens; assay: Inhibition of NMD in human HCT116 cells assessed as upregulation of SC35 1.6 kb mRNA expression level at 10 uM after 6 hrs by qPCR analysis relative to control; type: cell-based; method in brief: as §3
HCT-116 [13] = assay: Growth inhibition of human HCT116 cells after 3 days by CellTiter-Glo luminescence assay; type: functional; conditions: HCT-116, 72 h
Method in brief: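 HCT-116 cells exposed to compound for 72 h; growth read as intracellular ATP amount. GI50 derived by curve fitting. Data representative of three independent experiments.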

Mus musculus [14] = assay: In vivo inhibition of NMD in BALB/cA Jc1 nude mouse xenografted with human HCT116 cells assessed as upregulation of SC35 1.6 kb mRNA expression level in tumor at 100 mg/kg, po administered as single dose measured after 4 hrs by qPCR analysis relative to control; type: functional
Method in brief: (§4)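 HCT-116 xenograft mice given a single oral dose of 100 mg/kg in a solubilizing formulation. Tumour SC35 1.6 kb mRNA expression measured at 4, 8 and 24 h after dosing.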

Mus musculus [15] = assay: In vivo inhibition of NMD in BALB/cA Jc1 nude mouse xenografted with human HCT116 cells assessed as upregulation of SC35 1.6 kb mRNA expression level in tumor at 100 mg/kg, po administered as single dose measured after 8 hrs by qPCR analysis relative to control; type: functional; method in brief: as §4
Mus musculus [16] = assay: In vivo inhibition of NMD in BALB/cA Jc1 nude mouse xenografted with human HCT116 cells assessed as upregulation of SC35 1.6 kb mRNA expression level in tumor at 100 mg/kg, po administered as single dose measured after 24 hrs by qPCR analysis relative to control; type: functional; method in brief: as §4
HCT-116 [17] = assay: Antitumor activity against human HCT116 cells xenografted in BALB/cA Jc1 nude mouse assessed as reduction in tumor volume at 100 mg/kg, po bid administered for 14 days measured twice per week relative to control; type: functional
Method in brief: (§5)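 HCT-116 xenograft mice dosed orally at 100 mg/kg twice daily for 14 days in a solubilizing formulation. Efficacy expressed as T/C versus a vehicle group, with Dunnett's test; body weight change monitored over the study.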

Mus musculus [18] = assay: Toxicity in BALB/cA Jc1 nude mouse xenografted with human HCT116 cells assessed as reduction in body weight at 100 mg/kg, po bid administered for 14 days measured twice per week; type: organism-based; parameters: scale not given: the % may be the effect or the level left; conditions: in vivo, 336 h; method in brief: as §5
[19] = target: MDR1 (ABCB1, P-glycoprotein) (Homo sapiens, UniProt P08183); assay: Substrate activity at MDR1 (unknown origin) assessed as efflux ratio of permeability; type: ADME; conditions: not told
Chain of MDR1 (ABCB1, P-glycoprotein) (P08183 whole entry): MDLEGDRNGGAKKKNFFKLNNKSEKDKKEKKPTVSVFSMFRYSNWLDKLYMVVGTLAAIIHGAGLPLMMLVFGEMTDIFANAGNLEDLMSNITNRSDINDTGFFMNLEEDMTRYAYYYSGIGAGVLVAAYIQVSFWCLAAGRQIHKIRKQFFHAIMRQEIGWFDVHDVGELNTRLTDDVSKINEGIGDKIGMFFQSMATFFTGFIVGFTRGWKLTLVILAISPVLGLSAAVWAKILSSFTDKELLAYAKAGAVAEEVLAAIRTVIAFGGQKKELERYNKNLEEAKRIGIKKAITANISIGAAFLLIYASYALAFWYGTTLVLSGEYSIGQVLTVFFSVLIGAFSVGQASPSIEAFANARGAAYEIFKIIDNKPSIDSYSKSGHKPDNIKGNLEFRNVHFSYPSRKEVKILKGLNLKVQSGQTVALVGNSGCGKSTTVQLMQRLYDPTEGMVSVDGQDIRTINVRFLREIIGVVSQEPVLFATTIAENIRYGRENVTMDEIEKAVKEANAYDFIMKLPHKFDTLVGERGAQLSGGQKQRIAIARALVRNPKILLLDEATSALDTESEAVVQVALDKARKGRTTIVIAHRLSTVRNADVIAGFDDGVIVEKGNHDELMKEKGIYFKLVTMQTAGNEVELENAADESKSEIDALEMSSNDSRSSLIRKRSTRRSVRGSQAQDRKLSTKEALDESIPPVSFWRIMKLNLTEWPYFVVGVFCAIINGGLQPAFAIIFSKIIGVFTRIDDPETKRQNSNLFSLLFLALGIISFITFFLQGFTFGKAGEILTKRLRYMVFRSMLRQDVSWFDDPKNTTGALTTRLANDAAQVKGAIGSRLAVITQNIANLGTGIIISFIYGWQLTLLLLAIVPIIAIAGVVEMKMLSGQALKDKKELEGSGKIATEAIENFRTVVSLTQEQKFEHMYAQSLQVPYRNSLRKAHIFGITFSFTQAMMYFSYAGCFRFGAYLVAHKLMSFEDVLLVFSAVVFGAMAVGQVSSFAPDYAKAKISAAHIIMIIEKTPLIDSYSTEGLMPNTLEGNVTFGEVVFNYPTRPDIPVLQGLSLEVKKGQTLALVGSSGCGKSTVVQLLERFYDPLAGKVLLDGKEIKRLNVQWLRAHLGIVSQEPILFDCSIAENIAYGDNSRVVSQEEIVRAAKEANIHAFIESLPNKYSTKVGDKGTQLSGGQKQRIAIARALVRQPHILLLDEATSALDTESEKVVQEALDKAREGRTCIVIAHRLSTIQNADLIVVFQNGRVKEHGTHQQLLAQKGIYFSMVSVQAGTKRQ
Method in brief: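 Efflux ratio measured in vitro in an MDR1-overexpressing cell line.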

| Compound | IC50 [2] [nM] | solubility [3] [µg/mL] | microsomal CLint [4] [µL/min/mg] | AUC(0-t) at 8 h [5] [ng·h/mL] | bioavailability [6] [%] | other results |
| --- | --- | --- | --- | --- | --- | --- |
| O=C(c1c[nH]c(=O)c(-c2ccccc2Cl)c1)N1CCN(C(=O)c2ccc(Cl)cc2)C(c2ccc(Cl)cc2)C1 (configuration not stated) | 420 | – | – | – | – | – |
| O=C(c1c[nH]c(=O)c(-c2cccc(C(F)(F)F)c2)c1)N1CCN(C(=O)c2ccc(Cl)cc2)C(c2ccc(Cl)cc2)C1 (configuration not stated) | 700 | – | – | – | – | – |
| O=C(c1c[nH]c(=O)c2ccccc12)N1CCN(C(=O)c2ccc(Br)cc2)[C@@H](c2ccc(Cl)cc2)C1 | 290 | 11 (≈ 20 µM) | 16 | 97.3 | 9.6 | – |
| O=C(c1c[nH]c(=O)c(-c2ccccc2)c1)N1CCN(C(=O)c2ccc(Cl)cc2)C(c2ccc(Cl)cc2)C1 (configuration not stated) | 410 | – | – | – | – | – |
| O=C(c1c[nH]c(=O)c(-c2ccc(Cl)cc2)c1)N1CCN(C(=O)c2ccc(Cl)cc2)C(c2ccc(Cl)cc2)C1 (configuration not stated) | 1100 | – | – | – | – | – |
| O=C(c1c[nH]c(=O)c2ccccc12)N1CCN(C(=O)c2ccc(Cl)cc2)C(c2ccc(Cl)cc2)C1 (configuration not stated) | 1300 | – | – | – | – | – |
| CS(=O)(=O)c1cccc(-c2cc(C(=O)N3CCN(C(=O)c4ccc(Cl)cc4)C(c4ccc(Cl)cc4)C3)c[nH]c2=O)c1 (configuration not stated) | 490 | – | – | – | – | – |
| O=C(c1c[nH]c(=O)c(-c2cccc(Cl)c2)c1)N1CCN(C(=O)c2ccc(Cl)cc2)C(c2ccc(Cl)cc2)C1 (configuration not stated) | 290 | – | – | – | – | – |
| N#Cc1cccc(-c2cc(C(=O)N3CCN(C(=O)c4ccc(Cl)cc4)C(c4ccc(Cl)cc4)C3)c[nH]c2=O)c1 (configuration not stated) | 190 | – | – | – | – | – |

Further lines, with some results ahead:

| IC50 [2] [nM] | solubility [3] [µg/mL] | microsomal CLint [4] [µL/min/mg] | AUC(0-t) at 8 h [5] [ng·h/mL] | bioavailability [6] [%] | Compound | other results |
| --- | --- | --- | --- | --- | --- | --- |
| 100 | 12 (≈ 19.5 µM) | 6 | 147 | 16.1 | Cn1cc(C(=O)N2CCN(C(=O)c3ccc(Br)cn3)[C@@H](c3ccc(Cl)cc3)C2)cc(-c2cccc(C#N)c2)c1=O | IC50 [1]: > 100000 nM; IC50 [7]: > 100000 nM; IC50 [8]: > 100000 nM; IC50 [9]: > 100000 nM; fold change (FC) (Homo sapiens [10]): 2.17; fold change (FC) (Homo sapiens [11]): 8.41; fold change (FC) (Homo sapiens [12]): 19.1; GI50 (HCT-116 [13]): 1340 nM; fold change (FC) (Mus musculus [14]): 4; fold change (FC) (Mus musculus [15]): 2.5; fold change (FC) (Mus musculus [16]): 1.2; T/C (HCT-116 [17]): 54%; Activity (Mus musculus [18]): < 5%; efflux ratio [19]: 25 |
| – | 0.46 (≈ 0.763 µM) | 227 | 9 | 5.7 | O=C(c1cnn2cc(Br)ccc12)N1CCN(C(=O)c2ccc(Br)cc2)[C@@H](c2ccc(Cl)cc2)C1 | GI50 (HCT-116 [13]): 3060 nM; efflux ratio [19]: 0.9 |
| 50 | 2.4 (≈ 3.98 µM) | 113 | – | – | N#Cc1cccc(-c2cc(C(=O)N3CCN(C(=O)c4ccc(Br)cn4)[C@@H](c4ccc(Cl)cc4)C3)c[nH]c2=O)c1 | efflux ratio [19]: 35 |
| 2700 | 3.2 (≈ 5.98 µM) | 143 | 129 | 19.7 | O=C(c1ccnc2ccccc12)N1CCN(C(=O)c2ccc(Br)cc2)[C@@H](c2ccc(Cl)cc2)C1 | – |
| 280 | 3.8 (≈ 6.29 µM) | 207 | 55.9 | 11.4 | O=C(c1cnn2cc(Br)ccc12)N1CCN(C(=O)c2ccc(Br)cn2)[C@@H](c2ccc(Cl)cc2)C1 | – |
| 1600 | 5.1 (≈ 9.54 µM) | 202 | 1.5 | 0.4 | O=C(c1cncc2ccccc12)N1CCN(C(=O)c2ccc(Br)cc2)[C@@H](c2ccc(Cl)cc2)C1 | – |
